B1: tRNA (parent)
chain: GUUCCGUUGGCGUAAUGGUAACGCGUCUCCCUCCUAAGGAGAAGACUGCGGGUUCGAGUCCCGUACGGAACG

In the RNAGym collection of RNA variant scans (doi:10.1126/science.aae0568) one finds yeast fitness data, which are given here for 167 variants.

Variants at the floor of the assay were thinned out. Some results are limits rather than exact numbers.

The variants in the data set derive from B1. Briefly: yeast fitness relative to wild type (ratio to wild type); higher = fitter; tRNA-Arg(CCU), competitive growth, 37 C, YPD. The essentials: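 Gene amplicons from the start population and from each of six end populations were read by 100-nucleotide paired-end sequencing. Those end populations came from pooled Saccharomyces cerevisiae strains carrying tRNA-Arg(CCU) gene variants at the native locus, competed in YPD at 37°C for 24 hours. Fitness relative to wild type was worked out from changes in genotype frequencies. Genotypes needed ≥ 100 starting reads, and estimates < 0.5 were set to 0.5.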
In the case of C5U A20U U26A G52A, the yeast fitness is ≤ 0.5.
As to C5G U53G A65U, the yeast fitness was found to be 0.612.
In the case of C5U A21C A42G C61G, the yeast fitness is ≤ 0.5.
Under C5U A15C U32A G52C C62G U64C stands ≤ 0.5; under C5U A36C U54A, ≤ 0.5.
The result for C5U A14G C33U G50C C55U A57G reads ≤ 0.5.
With C5U A21U C30G C66U, the yeast fitness is ≤ 0.5.
The result for C5U A40U A45G C46U reads 0.986; that for C5U A14U C31G U59A C61U, ≤ 0.5; that for C5U C11G C33A G67A, ≤ 0.5.
As to C5U A20G C46G C49G, the yeast fitness is ≤ 0.5.
Turning to C5U A21U U64A, the yeast fitness was ≤ 0.5.
Regarding C5U C22A, the yeast fitness turned out to be 0.84.
Under C5U A20C U26G C30U C49U C66G stands ≤ 0.5; under C5U A14C U35C, ≤ 0.5; under C5U C11U C46U A65U A69U, 0.563.
Take C5U A65U G68C: the yeast fitness was 0.541.
For C5U A15C A21U, the yeast fitness was ≤ 0.5.
Under C5U A36G G51C stands ≤ 0.5; under C5U A42C C66U, 0.793.
For the variant C5U C11G C29G, the yeast fitness is 0.733.
The result for C5U A45G C49G U59C C60U A69C reads ≤ 0.5; that for C5U C11A U13C C24G C30G C60U A69U, ≤ 0.5; that for C5U A20U A36U, ≤ 0.5.
The result for C5U A40U G56A G67C reads ≤ 0.5; that for C5U A20U G23C C31U U54C, ≤ 0.5.
The result for C5U A20C C66A reads 0.51; that for C5U A20C C66U, 0.616.
Turning to C5U A43G C62A, the yeast fitness amounted to 0.588.
For the variant C5U C11U U53G G56A C61U, the yeast fitness was ≤ 0.5.
Consider C5U A15U C55A, for which the yeast fitness was ≤ 0.5.
As for C5U A15U C29U C31U C34U U64C, the yeast fitness is ≤ 0.5.
The result for C5U A43G reads 0.966; that for C5U A43U, 0.918.
Take C5U C11A A21G A40U G68C: the yeast fitness is ≤ 0.5.
Regarding C5U A21G A45G, the yeast fitness amounted to 0.638.
Consider C5U A40C U47C A65U, for which the yeast fitness is ≤ 0.5.
Under C5U A14C G68C stands ≤ 0.5.
The result for C5U A45U G68C reads 0.531; that for C5U A37G A43C U59C C62U, ≤ 0.5; that for C5U A36U A65U, 0.712.
On to C5U C11G C24G, for which the yeast fitness is ≤ 0.5.
With C5U A15G A20C U26C G41C G67C, the yeast fitness stood at 0.593.
Consider C5G U59G, for which the yeast fitness amounted to 0.62.
Under C5G U59C stands 0.852; under C5U A20U C30U C46U U47G, ≤ 0.5; under C5G U35A G51A, ≤ 0.5.
The result for C5U A14C C34G A37U A40U reads ≤ 0.5; that for C5U A65U A69U, 0.623; that for C5G U47A C55A, 0.637.
The result for C5U A21G C33G G38A C60A reads ≤ 0.5.
Regarding C5U A21U C29G G58C, the yeast fitness was ≤ 0.5.
As to C5U C11A G44C, the yeast fitness is ≤ 0.5.
Under C5U A37U C49A G56C stands ≤ 0.5.
Under C5U A15U U35C A45C stands ≤ 0.5; under C5U C11U A15G G48C, 0.553; under C5U A20C A69U, 0.771.
Under C5U A45C U53G stands 0.574.
Consider C5U A37U, for which the yeast fitness turned out to be 0.732.
The result for C5U A37C reads 0.764; that for C5U A14G A43G, 0.553.
Under C5G U32C G38C stands 0.534; under C5G U47C A65C, 0.558.
As to C5G U35G C49A G56A, the yeast fitness is ≤ 0.5.
C5U A36G C49U A69C: the yeast fitness was ≤ 0.5.
In the case of C5U A14C C31G A43U C60G, the yeast fitness is ≤ 0.5.
Under C5U A15G A70U stands 0.696; under C5U A57G C66U, 0.655.
In the case of C5U A15C C29U G58C, the yeast fitness was ≤ 0.5.
Take C5U A20C G23C C24U C31U: the yeast fitness is ≤ 0.5.
For C5U C11G C31U G41C U54G, the yeast fitness was 0.746.
The result for C5U A45G G63A reads 0.708; that for C5U A14U C30U G39C C60A A70C, ≤ 0.5.
Under C5U A20U A36G A65U stands ≤ 0.5; under C5U A40C C46A U54A, 0.55; under C5U A14G G68C, 0.57.
Under C5U A69U stands 0.972.
For C5U A20C A43G, the yeast fitness was 0.658.
On to C5U C11U A45U A70C, for which the yeast fitness came to 0.725.
The result for C5U A37C U54A reads ≤ 0.5; that for C5U A14U C55G A65G, 0.566; that for C5U A36G A65G A70C, ≤ 0.5.
Under C5U A20U A45U stands 0.582.
Under C5U A36U A45U stands ≤ 0.5; under C5U A36G A45U, 1.01.
C5U A40C G48A: the yeast fitness is 0.592.
Under C5U A20C G58A stands ≤ 0.5; under C5U A20U U26A A65C G67C, ≤ 0.5; under C5U A14G A45G A69C, ≤ 0.5.
Regarding C5U C11U C30G C61A, the yeast fitness is ≤ 0.5.
Under C5G U35A A36C C55A stands ≤ 0.5; under C5U A14C C24U A36G A70U, ≤ 0.5.
Under C5U C11U A14C C61A stands ≤ 0.5; under C5U A14G C33G A40G C60G, ≤ 0.5.
For C5U A15C G18A U35C A42G C49A, the yeast fitness is 0.586.
Take C5U C22A C27G: the yeast fitness was 0.569.
The result for C5U C11U A21U reads 0.696.
Take C5G U35G A37G: the yeast fitness was found to be 0.536.
On to C5U C11G U13G G23C C34U U59C C66U, for which the yeast fitness was ≤ 0.5.
In the case of C5G U54A, the yeast fitness was determined as 0.666.
The result for C5G U54G reads 0.654; that for C5U A21U C30G C33U C66A, ≤ 0.5; that for C5U A37U A65G, 0.57.
As for C5U A40G G50C A57C G58C, the yeast fitness was ≤ 0.5.
Regarding C5U A20G C24G U26G A37C A57G C66A, the yeast fitness was ≤ 0.5.
The result for C5U A14U A15C reads 0.727; that for C5U A37C A40C G51A C55A G58A, 0.529; that for C5U A14U, 0.718.
Turning to C5U A14G, the yeast fitness was 0.77.
The result for C5U A21G C24A A42C G63A reads ≤ 0.5.
As for C5U A65C G67C, the yeast fitness was 0.566.
Turning to C5U A36G G52C, the yeast fitness is ≤ 0.5.
Turning to C5U A21U U32A A40U C60G, the yeast fitness was determined as 0.694.
With C5U A15U G17A G44C, the yeast fitness was ≤ 0.5.
The result for C5U C11U A15G G48C G63U A70U reads ≤ 0.5; that for C5U A20U A40C, ≤ 0.5.
The result for C5U A15U reads 0.671; that for C5U A20G C49G G52A A57C, ≤ 0.5.
The result for C5U A14C A15U G17A U26C A42U A45C G63C G68U reads ≤ 0.5.
As to C5U A15C C34G A37G A65G, the yeast fitness is ≤ 0.5.
Under C5U A37U A57U A69C stands ≤ 0.5; under C5U A21U C33U G50A U59C, ≤ 0.5.
With C5U A20U C49A, the yeast fitness was ≤ 0.5.
Under C5G U35C G48C stands 0.571; under C5U A15C C34G A40U A43C C49G G50A C60U, 0.583; under C5U A14G C22A, ≤ 0.5.
The result for C5U A14G C22U reads ≤ 0.5.
As for C5U C22A A42C C55G A57C C62U, the yeast fitness was ≤ 0.5.
The result for C5U A20U C60A reads ≤ 0.5; that for C5U A42C, 1.01; that for C5U A42G, 0.728.
The result for C5U A20C reads 1.1; that for C5U A20G, 0.904.
For C5U A14U G48A C66U, the yeast fitness is ≤ 0.5.
Take C5U A21U C30G C62U: the yeast fitness stood at 0.57.
C5U C11A A40G C55A C66A: the yeast fitness was ≤ 0.5.
With C5U A14U U19C G48A C66U, the yeast fitness was ≤ 0.5.
Turning to C5U A37C A70C, the yeast fitness is 0.631.
As for C5U A37C C46U U53C A69C, the yeast fitness is ≤ 0.5.
Regarding C5U A14C G52C A65U, the yeast fitness is ≤ 0.5.
Under C5U A15U C27G stands ≤ 0.5.
Turning to C5U A21G G67A, the yeast fitness was 0.629.
Under C5G U35C A69C stands 0.551; under C5U C11A U28G G44C, ≤ 0.5.
Under C5U A15U C30G C33G A40G A42G A43U U54G stands ≤ 0.5.
Under C5U A20C C24U C34G stands ≤ 0.5; under C5G U35C, 0.71; under C5U A40C A42G G68A, ≤ 0.5.
C5U C11U G17A C31G G68A: the yeast fitness was ≤ 0.5.
Under C5U A14U C24G stands ≤ 0.5.
Regarding C5U A14G U26C C30U A42C C61U, the yeast fitness is ≤ 0.5.
C5U C11A A14G A42G C55U A65U: the yeast fitness was ≤ 0.5.
Under C5U C11U A21C C24U U26C U28A C31G C49G stands ≤ 0.5.
The result for C5U A40C C46A reads 0.794; that for C5U A20U G67A, 0.882; that for C5U A20C C22U A36G G52C, ≤ 0.5.
In the case of C5U A15C G58A, the yeast fitness is 0.569.
Under C5U A15C G23C G56A stands ≤ 0.5.
The result for C5G U54C G56A reads 0.729.
Consider C5U A14G U28C, for which the yeast fitness was 0.562.
The result for C5G U47A G68C reads 0.565; that for C5G U35A G44C C66U G67U A70G, 0.542; that for C5U, 0.987.
Under C5U A14C A45C stands ≤ 0.5; under C5U A21U C30G A42G U59C C66G G68A, ≤ 0.5; under C5U C11U C61G G63C, 0.546.
As for C5U C11U C46U G51A C66U, the yeast fitness was ≤ 0.5.
